SKN-1 block: blocks SKN-1 activity in C. elegans. hit rate 0.49% among 360,000. C. elegans VP596 Pgst-4::GFP/RFP ratio, acrylamide-induced, 24 h. AID 624304. inhibition, % at 21.8 µM;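 active = interference check ratio from 0.5 to 1.5 plus GFP to RFP signal ratio inhibition reaching or exceeding a fixed threshold, cut at about 30% in these data, passing the limit was not always enough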
MT1-MMP act inh: inhibitors of human MT1-MMP activation; GFP/RFP ratio change, % at 20 µM; hit rate 0.061% among 360,000; HT1080 RFP-PRO-GFP cells, GFP/RFP ratio fluorescence, overnight; percent of plate control window, DMSO zero; P50281; AID 651647;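 active = GFP/RFP ratio change of at least 30% with cell ATP level not reduced by more than half and red fluorescence within 50% of control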
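Assay system: HT1080 cells carrying an RFP-PRO-GFP reporter | Dosing: Single dose of 20 µM compound, 1% DMSO final | Incubation: Cells overnight before dosing, compound overnight, 37 °C, 5% CO2 | Evaluation: GFP/RFP fluorescence ratio | Control set: DMSO and RFP-L50D-GFP cell wells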
NR2E3 ag-1: NR2E3 (human) agonism | Q9Y5X4 | GST-NR2E3/biotin-RetCOR TR-FRET, 1536-well | inhibition of corepressor binding, % at 4.78 µM | hit rate 0.12% among 320,000;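 active = percent inhibition above the cutoff of mean plus 3 SD of all tested compounds, set per screening campaign, cut at about 20% in these data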;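 also: 0% = DMSO wells and 100% = biotin wells as full block of FRET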
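Material: NR2E3–RetCOR corepressor complex / Amount: 1.35 nM GST-NR2E3 / Medium: Tris pH 7.5 / Compound: single nominal compound dose of 4.8 µM / Incubation: 5 h at 4 °C / Technique: TR-FRET, Eu(K)-anti-GST donor, streptavidin-D2 acceptor, ex 340, em 617/671 nm / Read-out basis: percent loss of FRET ratio relative to control wells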
PG9 Ab binder: binds the HIV-1 gp120 antibody PG9 | hit rate 0.43% among 360,000 | TR-FRET gp120-PG9 antibody binding | AID 624416 | inhibition, % at 6.7 µM; in the data active = inhibition above about 8.5%
Rev-erbA mod: modulators of human Rev-erb alpha DNA binding. Rev-erbα–FITC-DNA binding, fluorescence polarization, 90 min. activity, % at 10 µM. hit rate 0.79% among 370,000. AID 1259318;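 active = activity above about 14%, limit read from the data; passing the limit was not always enough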;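 also: 0% = DMSO wells with 35 nM protein and 100% = DMSO wells with 750 nM protein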
Target sequence (P20393 whole entry, looked up): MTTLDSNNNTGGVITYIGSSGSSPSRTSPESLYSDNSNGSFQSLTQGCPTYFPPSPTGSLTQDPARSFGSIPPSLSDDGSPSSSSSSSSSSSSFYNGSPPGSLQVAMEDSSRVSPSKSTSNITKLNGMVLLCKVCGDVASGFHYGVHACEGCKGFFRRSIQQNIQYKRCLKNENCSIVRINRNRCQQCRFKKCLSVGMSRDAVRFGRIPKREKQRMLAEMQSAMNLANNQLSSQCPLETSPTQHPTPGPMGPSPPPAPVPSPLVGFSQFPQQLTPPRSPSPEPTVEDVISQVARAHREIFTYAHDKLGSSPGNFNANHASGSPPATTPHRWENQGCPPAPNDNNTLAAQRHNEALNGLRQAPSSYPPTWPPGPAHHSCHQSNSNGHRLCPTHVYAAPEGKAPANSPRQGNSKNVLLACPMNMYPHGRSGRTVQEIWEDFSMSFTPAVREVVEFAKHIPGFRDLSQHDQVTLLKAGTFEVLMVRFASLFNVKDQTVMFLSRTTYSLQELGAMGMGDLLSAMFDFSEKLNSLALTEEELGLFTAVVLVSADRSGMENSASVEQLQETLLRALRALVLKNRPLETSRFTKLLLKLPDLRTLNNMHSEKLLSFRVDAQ
NR2E3 ag-2: agonists of human NR2E3 nuclear receptor; Q9Y5X4; CHO-S Gal4-NCOR/VP16-NR2E3 two-hybrid, luciferase; hit rate 0.35% among 360,000; inhibition of corepressor binding, % at 3.98 µM; AID 602229;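 active = inhibition above the mean of all tested compounds plus 3 SD, cut at about 70% in these data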;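 also: 0% = DMSO with NR2E3 transfected cells and 100% = cells lacking NR2E3 construct; higher means lower luciferase signal from less NR2E3 corepressor binding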
Rev-erbA confirm: confirmation of modulators of human Rev-erb alpha DNA binding; activation, % at 25 µM; shares compounds with Rev-erbA mod; hit rate 61% among 3,000; Rev-erb alpha FITC-DNA binding, fluorescence polarization, 90 min;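 active = activation at or above a set limit, or at least 3 SD above the negative control mean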;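 also: 0% = 35 nM protein with DMSO and 100% = 750 nM protein high control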
RORg counter: counter-screen for Rev-erb alpha modulators: RORgamma DNA binding; shares compounds with Rev-erbA mod; purified RORgamma protein-FITC-DNA binding, fluorescence polarization; IC50, µM; hit rate 8% among 910; AID 1259320;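 active = Compounds whose fitted half-maximal concentration for disrupting protein-DNA binding is below 10 micromolar; the record names Rev-erb in its text, so the target is in doubt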
The depositor's hits bear a star; i = inactive; / = no result shown. Most compounds without a hit are left out; they make up all but 1.9% or so of the library.

SMILES | SKN-1 block | MT1-MMP act inh | NR2E3 ag-1 | PG9 Ab binder | Rev-erbA mod | NR2E3 ag-2 | Rev-erbA confirm | others
O=C(Nc1ccc(Br)cc1)OCCCN1CCC2(CCCCC2)C1=O | / | / | / | / | 2 | / | /
CC(=O)N(C(C)=O)N1C(=O)c2cccc3c(N4CCOCC4)ccc(c23)C1=O | -18 | -103 | -5 | -6 | 17* | 1 | 18
CC(=O)c1c(O)cc(O)cc1CC(=O)O | 12 | 6 | 1 | -3 | -4 | -16 | /
COC(=O)C1=C(C)N(CC(C)C)C(=S)NC1c1cccc(Br)c1 (stereo unspecified) | / | / | / | 0 | 0 | / | /
O=C(CSc1nnc(-c2ccccn2)n1-c1ccccc1)Nc1ccc(OCc2ccccc2)cc1 | / | / | / | / | -3 | / | /
CCOc1ccc(-c2cc(C(=O)OC)nc3c2c(=O)n(C)c(=O)n3C)cc1 | 3 | 0 | -2 | 1 | 39* | -6 | 0
CN(N=Cc1ccc2c(c1)OCO2)C(=O)c1ccccc1N | / | / | / | 0 | -5 | / | /
C[C@H]1C2CC(OC(=O)NCc3ccccc3)C(C2)[C@H]2CCCCN21 (stereo partly specified) | / | / | / | / | 0 | / | /
Cc1cc(NC(=O)CSc2nc3ccccc3c(=O)n2-c2ccccc2)no1 | -11 | 3 | -1 | 1 | 27* | -1 | 6
Cn1c2ccccc2c(=O)c2c(=O)n(Cc3cccc4ccccc34)cnc21 | / | / | / | / | 18* | / | 20*
CCOC(=O)N[C@@H](Cc1cccnc1)C(=O)N1CCC[C@H]1C(=O)NCCc1ccccc1Cl | / | / | / | 3 | 4 | / | /
Fc1ccc(-c2nc3ccc(Br)cn3c2Cc2ccccc2)cc1 | 7 | -4 | / | 3 | 20* | -4 | 13*
CC(=O)c1ccc(N2CCN(c3ccc(C(F)(F)F)cn3)CC2)cc1 | 8 | 1 | 5 | 1 | 37* | -8 | 29*
CCOC(=O)[C@]12CCCC=C1N(CCCOC)C(=O)[C@@H]2CC(=O)NCc1ccccc1 | / | / | / | / | -1 | / | /
COCCn1c(=NC(=O)c2ccco2)sc2cc(C(=O)OC)ccc21 | 13 | -5 | 1 | -2 | 42* | 16 | 38* | RORg counter=>40
Cc1onc(-c2c(F)cccc2Cl)c1C(=O)Nc1sc2c(c1C#N)CCC(C(C)(C)C)C2 (stereo unspecified) | -11 | -2 | 2 | -2 | 27* | 12 | 20*
CN(C)c1ccc(C(C(=O)NCC2CCCO2)N(C(=O)c2snc(C(N)=O)c2N)c2ccccc2)cc1 (stereo unspecified) | 10 | -4 | -3 | -3 | 38* | -22 | 10
Cc1ccc(N(Cc2cc3ccc(C)cc3[nH]c2=O)S(=O)(=O)c2ccccc2)cc1 | 2 | 0 | -1 | -1 | 34* | -22 | 19*
C=CCCC1CN(Cc2ccc(OC)cc2)S(=O)(=O)c2c(cccc2N(C)S(=O)(=O)c2ccc(C)cc2)O1 (stereo unspecified) | / | / | / | 2 | -6 | / | /
Cc1cccc(NC(=O)CSCC(=O)Nc2ccc(S(=O)(=O)N3CCCC3)cc2)c1 | 0 | 0 | -6 | 2 | 4 | -15 | /
O=C(CSc1nc(C2CCCCC2)nc2ccccc12)NCc1ccc2c(c1)OCO2 | 11 | -6 | 5 | 0 | 20* | -6 | 16
C#CCNC(=O)c1cc2cccnc2nc1N | / | / | / | 1 | 3 | / | /
COc1ccc(OC)c(NC(=O)c2cc3oc4ccccc4c3cc2O)c1 | -7 | 1 | 2 | 1 | 41* | 2 | 15
c1ccc(Oc2nnc(-c3cccs3)c3ccccc23)cc1 | 10 | -9 | 4 | -3 | 26* | -12 | 11
O=C(Nc1cccnc1Cl)c1cc(-c2ccc(Br)cc2)on1 | -4 | 0 | 2 | 3 | 23* | 7 | -4
SMILES | SKN-1 block | MT1-MMP act inh | NR2E3 ag-1 | PG9 Ab binder | Rev-erbA mod | NR2E3 ag-2 | Rev-erbA confirm | others
CC(C)CN1C(=O)C[C@@]2(C(=O)N(C)c3ccc(NC(=O)C(F)(F)F)cc32)C1c1ccccc1 (stereo partly specified) | / | / | / | / | 5 | / | /
CCS(=O)(=O)N(C)C[C@@H]1OCc2ccccc2-c2c(n(C)c3ccccc23)C(=O)N([C@H](C)CO)C[C@@H]1C | / | / | / | -3 | 3 | / | /
CCOC(=O)c1c(NC(=S)Nc2ccc(OC)cc2)sc2c1CCC2 | 0 | 1 | 4 | -1 | 47* | -9 | 37* | RORg counter=>40
NC(=O)c1cc[n+](CC2=C(C(=O)O)N3C(=O)[C@H](NC(=O)C(c4ccccc4)S(=O)(=O)[O-])C3SC2)cc1 (stereo partly specified) | / | / | / | / | 3 | / | /
O=C(Nc1nnc(-c2ccc3c(c2)OCCO3)o1)c1ccc(Cc2ccccc2)cc1 | -4 | 4 | -1 | 2 | 31* | -23 | 3
Cc1ccccc1C(=O)N1CCC[C@@H]1C(=O)N1CCC[C@H]1C(=O)NCc1ccccc1 | / | / | / | 1 | 8 | / | /
Cc1cc(NC(=O)c2ccc(Cl)cc2)ccc1NC(=O)c1ccccc1Cl | 1 | 7 | -2 | 1 | -7 | -43 | /
CCCCOC(=O)CSc1nc(N)c(C#N)c(-c2ccc(OCC)cc2)c1C#N | -1 | 3 | -3 | 0 | 49* | 2 | 36* | RORg counter=>40
C=CCn1c(=NC(=O)c2ccco2)sc2cc(C(=O)OC)ccc21 | 0 | 3 | -7 | 3 | 28* | -25 | 35* | RORg counter=>40
C=CCSc1nc(N)c(C(=O)Nc2ccccc2OC)cc1C(=O)Nc1ccccc1 | 29 | 3 | -3 | 3 | 20* | 3 | 15
C[n+]1cc(C(=O)N2CCCCC2)ccc1/C=C/c1c[nH]c2ccccc12 | 7 | -111 | -1 | -10 | 75* | -1 | 58* | RORg counter=>40
CCC(C)Sc1ccc([C@@H]2[C@H]3C(=O)N(CC)C(=O)[C@H]3[C@]3(C(=O)OC)CCCCN23)cc1 (stereo partly specified) | 15 | -19 | 1 | 0 | 16* | -23 | 8
CCCCc1c(-c2ccccc2OC)ncn1Cc1c(F)cccc1F | / | / | / | -1 | -2 | / | /
COc1ccc(C(=O)Nc2ccc(C(F)(F)F)n(C)c2=O)cc1 | -9 | 0 | -2 | -4 | 47* | -25 | 32* | RORg counter=>40
CC(NC(=O)c1ccccc1NC(=O)c1ccco1)c1ccccc1 (stereo unspecified) | 7 | 1 | 5 | 1 | 21* | -7 | 22*
O=C(Nc1ccc2c(c1)OCCO2)C1C(c2ccccc2)=Nc2ccccc2N1C(=O)c1cccnc1 (stereo unspecified) | 12 | 5 | / | 0 | -4 | / | /
COc1cc(/C=C/c2sc3ccccc3[n+]2CCCS(=O)(=O)[O-])ccc1O | 66 | 24 | -7 | -29 | -9 | -33 | /
Cc1oncc1-c1csc(-c2ccccc2)n1 | 5 | 0 | 2 | 0 | 6 | -46 | /

Screening data as filed in PubChem.
